In ChEMBL document CHEMBL4387722:

Tests used:
[1] = Cytotoxicity against human THLE3 cells assessed as reduction in cell viability after 48 hrs by Alamar blue assay; assay type: cell-based
Summary of the method: (§1)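 Alamar Blue viability read-out. Human liver (THLE-3) and kidney (HEK 293) cells incubated with compound for 48 h. Tested in dose-response to derive CC50.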

[2] = Inhibition of refolded rhodanese (unknown origin) preincubated with Escherichia coli GroEL/GroES for 60 mins by measuring rhodanese enzyme activity followed by compound addition by Fe(SCN)3 dye based spectrometric analysis; parameters: species or system Homo sapiens
HSP60/HSP10 = HSP60/HSP10 (Homo sapiens, UniProt P10809); test: Inhibition of human HSP60 expressed in Escherichia coli Rosetta 2(DE3)/human HSP10 expressed in Escherichia coli Rosetta 2(DE3) pLysS cells assessed as reduction in HSP60/HSP10-mediated denatured pig heart mitochondrial MDH refolding by measuring MDH enzyme activity using sodium mesoxalate as substrate after 40 to 60 mins by spectrometric analysis
[3] = molecular target: T1, Tyrosine-protein phosphatase non-receptor type 5 (Homo sapiens, UniProt P54829); test: Inhibition of human PTPN5 expressed in Escherichia coli Rosetta 2 (DE3) using pNPP as substrate after 45 mins by spectrophotometric method
T1 sequence (P54829 whole entry): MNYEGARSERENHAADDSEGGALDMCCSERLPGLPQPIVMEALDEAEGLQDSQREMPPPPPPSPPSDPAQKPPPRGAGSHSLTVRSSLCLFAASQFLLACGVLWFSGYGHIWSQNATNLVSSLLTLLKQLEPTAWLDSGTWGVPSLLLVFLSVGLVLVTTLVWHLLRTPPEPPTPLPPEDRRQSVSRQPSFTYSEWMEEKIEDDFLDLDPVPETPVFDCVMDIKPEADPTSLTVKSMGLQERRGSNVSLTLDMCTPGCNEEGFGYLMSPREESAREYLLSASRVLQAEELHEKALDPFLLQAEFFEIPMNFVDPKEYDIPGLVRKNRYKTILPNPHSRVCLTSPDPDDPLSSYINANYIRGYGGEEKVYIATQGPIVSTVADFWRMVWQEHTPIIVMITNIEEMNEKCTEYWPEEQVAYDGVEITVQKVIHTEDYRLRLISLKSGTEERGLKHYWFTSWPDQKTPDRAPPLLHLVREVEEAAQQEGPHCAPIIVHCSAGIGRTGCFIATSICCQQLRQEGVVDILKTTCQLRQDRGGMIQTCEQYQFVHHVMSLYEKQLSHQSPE

E. coli GroEL/ES [4] = molecular target: T2, E. coli GroEL/ES (Escherichia coli, UniProt P0A6F5); test: Inhibition of Escherichia coli GroEL expressed in Escherichia coli DH5alpha/Escherichia coli GroES expressed in Escherichia coli BL21 (DE3) assessed as reduction in GroEL/GroES-mediated denatured rhodanese refolding by measuring rhodanese enzyme activity after 45 mins by Fe(SCN)3 dye based spectrometric analysis
E. coli GroEL/ES [5] = molecular target: T2, E. coli GroEL/ES; test: Inhibition of Escherichia coli GroEL expressed in Escherichia coliDH5alpha/Escherichia coli GroES expressed in Escherichia coli BL21 (DE3) assessed as reduction in GroEL/GroES-mediated denatured pig heart mitochondrial MDH refolding by measuring MDH enzyme activity using sodium mesoxalate as substrate after 20 to 40 mins by spectrometric analysis
[6] = system: Mycobacterium tuberculosis; test: Antitubercular activity against Mycobacterium tuberculosis H37Rv after 5 days at 200 uM relative to control; assay type: functional; conditions: 120 h
Summary of the method: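 M. tuberculosis grown in liquid culture with compound at a fixed 200 μM for 5 days. Growth inhibition expressed as percent of control.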

[7] = system: Mycobacterium tuberculosis; test: Antitubercular activity against Mycobacterium tuberculosis H37Rv after 5 days; assay type: functional, organism-based; conditions: 120 h
[8] = molecular target: T3, Phosphotyrosine protein phosphatase (Mycobacterium tuberculosis, UniProt A0A045ISB3); test: Inhibition of Mycobacterium tuberculosis His-tagged PtpB expressed in Escherichia coli Rosetta 2 (DE3) using pNPP as substrate after 30 mins by spectrophotometric method
T3 sequence (A0A045ISB3 whole entry): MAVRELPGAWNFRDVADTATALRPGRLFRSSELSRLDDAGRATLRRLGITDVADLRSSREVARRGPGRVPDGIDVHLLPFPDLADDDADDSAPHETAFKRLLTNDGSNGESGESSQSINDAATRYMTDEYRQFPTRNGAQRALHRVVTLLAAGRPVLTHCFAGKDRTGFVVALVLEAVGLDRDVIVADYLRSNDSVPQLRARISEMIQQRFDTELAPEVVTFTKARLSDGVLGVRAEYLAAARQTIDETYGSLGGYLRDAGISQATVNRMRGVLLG

[9] = molecular target: T4, Malate dehydrogenase, mitochondrial (Sus scrofa, UniProt P00346); test: Inhibition of refolded pig heart mitochondrial MDH preincubated with Escherichia coli GroEL/GroES for 45 mins using sodium mesoxalate as substrate followed by compound addition and measured after 20 to 30 mins by spectrometric analysis
T4 sequence (P00346 whole entry): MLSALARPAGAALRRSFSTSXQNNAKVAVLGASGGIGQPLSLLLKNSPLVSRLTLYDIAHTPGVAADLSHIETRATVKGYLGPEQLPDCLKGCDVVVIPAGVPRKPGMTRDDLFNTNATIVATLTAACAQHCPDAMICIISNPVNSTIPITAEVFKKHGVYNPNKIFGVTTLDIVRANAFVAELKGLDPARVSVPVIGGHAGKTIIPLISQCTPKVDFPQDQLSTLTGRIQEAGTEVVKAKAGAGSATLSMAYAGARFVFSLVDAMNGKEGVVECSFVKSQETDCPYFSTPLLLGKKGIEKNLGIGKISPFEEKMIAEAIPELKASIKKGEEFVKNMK

[10] = Cytotoxicity against human HEK293 cells assessed as reduction in cell viability after 48 hrs by Alamar blue assay; assay type: cell-based; summary of the method: as §1
[11] = molecular target: T5, Tyrosine-protein phosphatase non-receptor type 2 (Homo sapiens, UniProt P17706); test: Inhibition of human PTPN2 expressed in Escherichia coli Rosetta 2 (DE3) using pNPP as substrate after 45 mins by spectrophotometric method
T5 sequence (P17706 whole entry): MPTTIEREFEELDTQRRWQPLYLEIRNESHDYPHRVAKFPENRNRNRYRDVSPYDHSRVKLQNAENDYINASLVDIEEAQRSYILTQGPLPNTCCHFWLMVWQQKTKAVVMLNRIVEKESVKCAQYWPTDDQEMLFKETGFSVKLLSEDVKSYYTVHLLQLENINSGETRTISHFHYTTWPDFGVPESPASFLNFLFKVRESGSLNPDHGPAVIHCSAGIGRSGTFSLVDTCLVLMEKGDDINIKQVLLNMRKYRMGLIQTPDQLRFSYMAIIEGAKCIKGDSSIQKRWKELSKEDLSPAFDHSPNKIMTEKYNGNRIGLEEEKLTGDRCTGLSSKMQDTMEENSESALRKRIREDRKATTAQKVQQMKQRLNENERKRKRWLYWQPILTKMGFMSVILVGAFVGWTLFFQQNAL

[12] = molecular target: T6, Tyrosine-protein phosphatase non-receptor type 1 (Homo sapiens, UniProt P18031); test: Inhibition of human PTPN1 expressed in Escherichia coli Rosetta 2 (DE3) using pNPP as substrate after 45 mins by spectrophotometric method
T6 sequence (P18031 whole entry): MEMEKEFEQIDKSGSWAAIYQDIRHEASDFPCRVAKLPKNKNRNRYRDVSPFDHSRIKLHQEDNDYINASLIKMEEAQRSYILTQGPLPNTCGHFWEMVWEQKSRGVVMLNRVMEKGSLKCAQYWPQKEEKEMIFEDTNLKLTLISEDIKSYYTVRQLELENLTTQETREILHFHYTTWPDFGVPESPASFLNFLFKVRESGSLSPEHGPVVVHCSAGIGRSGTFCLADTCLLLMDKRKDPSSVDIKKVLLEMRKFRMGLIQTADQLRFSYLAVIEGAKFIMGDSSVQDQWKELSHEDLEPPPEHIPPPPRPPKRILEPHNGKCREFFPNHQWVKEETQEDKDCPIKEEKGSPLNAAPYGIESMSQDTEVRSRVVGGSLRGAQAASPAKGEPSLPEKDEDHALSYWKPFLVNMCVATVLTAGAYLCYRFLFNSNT

Sequence of HSP60/HSP10 (P10809 whole entry): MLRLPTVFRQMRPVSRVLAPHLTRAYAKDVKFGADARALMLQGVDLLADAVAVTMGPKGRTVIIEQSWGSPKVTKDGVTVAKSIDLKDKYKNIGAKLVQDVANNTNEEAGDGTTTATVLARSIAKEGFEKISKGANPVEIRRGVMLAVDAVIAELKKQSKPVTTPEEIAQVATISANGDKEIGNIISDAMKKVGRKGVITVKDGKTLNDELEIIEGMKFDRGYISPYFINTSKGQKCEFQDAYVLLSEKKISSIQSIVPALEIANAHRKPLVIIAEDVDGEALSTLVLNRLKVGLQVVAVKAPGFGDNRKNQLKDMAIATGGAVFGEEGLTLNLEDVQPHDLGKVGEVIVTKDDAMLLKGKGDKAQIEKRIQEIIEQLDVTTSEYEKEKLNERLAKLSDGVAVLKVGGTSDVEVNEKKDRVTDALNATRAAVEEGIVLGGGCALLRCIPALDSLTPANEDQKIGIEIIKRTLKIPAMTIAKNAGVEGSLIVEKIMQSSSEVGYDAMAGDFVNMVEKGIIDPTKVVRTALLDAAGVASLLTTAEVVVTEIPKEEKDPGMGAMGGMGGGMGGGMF
Sequence of HSP60/HSP10 (P61604 whole entry, further chain): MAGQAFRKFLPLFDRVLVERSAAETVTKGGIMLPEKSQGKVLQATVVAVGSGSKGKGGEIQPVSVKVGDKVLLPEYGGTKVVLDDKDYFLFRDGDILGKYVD
T2 sequence (P0A6F5 whole entry, looked up): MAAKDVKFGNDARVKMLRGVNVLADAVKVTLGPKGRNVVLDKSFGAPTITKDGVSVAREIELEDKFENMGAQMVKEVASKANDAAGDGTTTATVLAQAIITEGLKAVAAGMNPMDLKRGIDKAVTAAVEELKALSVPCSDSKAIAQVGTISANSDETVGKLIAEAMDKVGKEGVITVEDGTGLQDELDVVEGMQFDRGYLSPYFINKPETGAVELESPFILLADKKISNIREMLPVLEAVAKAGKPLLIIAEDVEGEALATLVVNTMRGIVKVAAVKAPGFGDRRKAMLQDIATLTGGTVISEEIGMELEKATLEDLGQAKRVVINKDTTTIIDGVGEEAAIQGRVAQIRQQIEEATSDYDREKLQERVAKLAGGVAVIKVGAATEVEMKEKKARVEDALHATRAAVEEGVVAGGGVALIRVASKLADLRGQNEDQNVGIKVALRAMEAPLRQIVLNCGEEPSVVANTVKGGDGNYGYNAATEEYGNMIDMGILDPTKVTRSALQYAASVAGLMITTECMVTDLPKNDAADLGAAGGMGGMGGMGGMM

SMILES	CC50 at 48 h [1] [µM]	IC50 [2] [µM]	IC50 (HSP60/HSP10) [µM]	IC50 [3] [µM]	IC50 (E. coli GroEL/ES [4]) [µM]	IC50 (E. coli GroEL/ES [5]) [µM]	inhibition at 200 µM [6] [%]	EC50 [7] [µM]	IC50 [8] [µM]	IC50 [9] [µM]	CC50 at 48 h [10] [µM]	IC50 [11] [µM]	IC50 [12] [µM]
COc1cccc(S(=O)(=O)Nc2ccc3oc(-c4ccccc4)nc3c2)c1	37	> 100	> 100	44	220	> 100	83	162	> 100	> 63	63	87	86
O=S(=O)(Nc1ccc(-c2nc3ccccc3o2)cc1)c1ccccc1F	> 100	> 100	> 100	70	180	> 100	8	–	85	> 63	> 100	80	55
O=S(=O)(Nc1ccc2oc(-c3ccccc3)nc2c1)c1ccc(Cl)c(C(F)(F)F)c1	47	> 100	> 100	28	132	92	0	–	40	> 63	66	34	40
COc1ccc(Cl)cc1S(=O)(=O)Nc1ccc2oc(-c3ccccc3)nc2c1	31	> 100	> 100	37	105	81	0	–	31	> 63	74	25	27
Cc1ccc(S(=O)(=O)Nc2ccc(-c3nc4ccccc4o3)cc2)cc1	82	> 100	> 100	45	157	> 100	28	–	52	> 63	88	49	42
O=S(=O)(Nc1ccc(-c2nc3ccccc3o2)cc1)c1ccc(Cl)c(C(F)(F)F)c1	81	> 100	12	34	67	23	18	–	29	> 63	69	28	28
O=S(=O)(Nc1ccc2oc(-c3ccccc3)nc2c1)c1ccc(Cl)cc1	40	> 100	> 100	26	149	> 100	0	–	56	> 63	65	35	44
O=S(=O)(Nc1ccc2oc(-c3ccccc3)nc2c1)c1ccc(C(F)(F)F)cc1	49	> 100	> 100	27	159	64	0	–	26	> 63	74	44	36
O=S(=O)(Nc1ccc2oc(-c3ccccc3)nc2c1)c1cccc(C(F)(F)F)c1	58	> 100	> 100	45	180	95	41	–	77	> 63	> 100	76	83
